For series [1] the following is noted: cited from earlier work.
In series [2] the target is T1, recombinant human MAO-B (Homo sapiens, UniProt P27338).
T1 sequence (P27338 1-520): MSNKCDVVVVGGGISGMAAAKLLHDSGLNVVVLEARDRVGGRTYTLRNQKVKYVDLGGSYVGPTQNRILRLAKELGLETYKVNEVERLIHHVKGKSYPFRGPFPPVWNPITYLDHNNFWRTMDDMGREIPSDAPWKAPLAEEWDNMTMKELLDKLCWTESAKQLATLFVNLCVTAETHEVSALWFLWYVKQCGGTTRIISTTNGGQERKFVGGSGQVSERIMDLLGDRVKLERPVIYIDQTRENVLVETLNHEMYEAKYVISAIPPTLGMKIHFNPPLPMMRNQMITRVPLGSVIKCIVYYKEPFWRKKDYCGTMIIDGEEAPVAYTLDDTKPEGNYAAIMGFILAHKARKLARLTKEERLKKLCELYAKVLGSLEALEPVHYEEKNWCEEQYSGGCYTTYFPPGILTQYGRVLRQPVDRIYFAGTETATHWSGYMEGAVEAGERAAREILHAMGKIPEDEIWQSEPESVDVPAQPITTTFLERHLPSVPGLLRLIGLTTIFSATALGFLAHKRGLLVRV
In words: biochemical. Format: biochemical.

Another series deals with T2, recombinant human MAO-A (Homo sapiens, UniProt P21397).
T2 sequence (P21397 1-527): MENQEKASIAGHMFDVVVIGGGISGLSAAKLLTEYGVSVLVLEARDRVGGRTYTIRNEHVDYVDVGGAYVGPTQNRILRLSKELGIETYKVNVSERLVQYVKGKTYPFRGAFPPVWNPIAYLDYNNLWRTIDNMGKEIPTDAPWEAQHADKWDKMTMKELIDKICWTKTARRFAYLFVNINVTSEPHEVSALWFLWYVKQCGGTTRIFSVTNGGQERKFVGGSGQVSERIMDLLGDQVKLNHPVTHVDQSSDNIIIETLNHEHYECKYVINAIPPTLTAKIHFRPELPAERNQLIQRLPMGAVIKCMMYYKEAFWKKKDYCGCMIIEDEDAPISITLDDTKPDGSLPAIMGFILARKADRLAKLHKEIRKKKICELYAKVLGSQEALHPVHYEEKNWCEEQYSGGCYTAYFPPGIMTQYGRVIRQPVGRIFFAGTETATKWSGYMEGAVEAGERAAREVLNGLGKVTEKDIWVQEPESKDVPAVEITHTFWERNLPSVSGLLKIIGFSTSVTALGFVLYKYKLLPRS
In words: Fluorometric kynuramine deamination assay, recombinant human MAO-A inhibition. Format: biochemical.

Series [3] in a line: Solubility observation at the concentrations tested. The settings on record: at the concentrations tested in the MAO assays.
Series [4] addresses T1, recombinant human MAO-B. The series is classed as biochemical.
In series [5] the target is T1, recombinant human MAO-B. Format: binding.
Series [6] has as its target T1, recombinant human MAO-B. Format: biochemical. The source holds these as a separate data set.
In series [7] the test system is MAO activity in Neuroscreen-1 (NS-1) cells. In words: MAO activity in lysates of treated Neuroscreen-1. The series is classed as cell-based, rat. The settings on record: deprenyl 1.0 μM, 12 hours. An outline of the steps:
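NS-1 cells (rat PC12 subclone) in suspension culture were treated for 12 hours with test compound (100 µM), a selective MAO-B inhibitor reference (1.0 µM) or ethanol, alongside untreated controls. Lysates were prepared from the cells. MAO activity in the lysates was measured by fluorometric kynuramine deamination, with kynuramine at 80 µM for MAO-A and 50 µM for MAO-B.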

[8] abbreviates: read-out: MAO-B IC50 (μM) ± S.D., kynuramine 50 μM, test compounds 0.01 to 100 μM, mean ± S.D. of triplicate.

Usually IC50 stands for the concentration at which inhibition is half-maximal. Usually Ki stands for a measure of affinity in units of concentration, obtained from inhibition or displacement.

Where “and” joins values, the source holds several entries; their conditions need not be identical. Equal entries are not always repeated. Entries after “also recorded” stand apart in the source; their conditions may differ. Where two headings read alike, the source gives them in different places.

As for `CCCCC/C=C\C/C=C\C/C=C\C/C=C\CCCC(=O)OC(CO)CO` [2-AG, 2-arachidonoylglycerol], in series [1] (ref 48), the “critical micellar concentration (CMC)” value was 4.2 ± 0.5 µM. In addition, the IC50 at recombinant human MAO-B [2] is 50.5 ± 0.515 µM; at recombinant human MAO-A it was above 100 µM. In addition, in series [3], the solubility issues result is given as “did not show any solubility issues”.
With `CCCCC/C=C\C/C=C\C/C=C\C/C=C\CCCC(=O)N[C@H](C)CO` [(R)-(+)-Methanandamide], the IC50 on recombinant human MAO-B [2] (setting [8]) was found to be 51.1 ± 1.3 µM. Moreover, the solubility issues result in series [3] was “did not show any solubility issues”.
As for `CCCCC/C=C\C/C=C\C/C=C\C/C=C\CCCC(=O)NCCO` [Anandamide], the IC50 was 40 ± 4.6 µM at recombinant human MAO-B [2] and above 100 µM on recombinant human MAO-A.
As to `CCCCC/C=C\C/C=C\C/C=C\C/C=C\CCCC(=O)NCC(=O)O` [NA-glycine, N-arachidonyl-glycine], the “critical micellar concentration (CMC)” value in series [1] (ref 48) was above 100 µM.
As for `CCCCC/C=C\C/C=C\C/C=C\C/C=C\CCCCOC(CO)CO` [Noladin ether], the IC50 on recombinant human MAO-B [2] (setting [8]) turned out to be 18.2 ± 1.45 µM. Moreover, in series [3], the solubility issues entry is reported as “did not show any solubility issues”.
Regarding `CCCCCCCC/C=C\CCCCCCCC(=O)NCCO` [Oleylethanolamide], on recombinant human MAO-B [2] (kynuramine 50 μM, test compounds 0.01 to 100 μM, mean ± S.D. of triplicate), the “MAO-B IC50 (μM) ± S.D.” value is “no activity”. Further, the IC50 at recombinant human MAO-B [2] (setting [8]) is above 100 µM. Moreover, the “MAO-A IC50 (μM) ± S.D.” value at recombinant human MAO-A (kynuramine 80 μM, test compounds 0.01 to 100 μM, mean ± S.D. of triplicate) is “no activity”.
For `CCCCC/C=C\C/C=C\C/C=C\C/C=C\CCCC(=O)OCCN` [Virodhamine], the “inhibition of MAO-B after pre-incubation” value on recombinant human MAO-B [4] (0.25 μM virodhamine, pre-incubation 0-15 min) is reported as 55-70%. The “time dependence of MAO-B inhibition” value at recombinant human MAO-B [4] (pre-incubation 0-15 min, virodhamine 2.5 μM, deprenyl 0.100 μM) is listed as “time-dependent”. Moreover, the “inhibition of the enzyme activity at the concentration chosen” value on recombinant human MAO-B [4] (virodhamine 2.5 μM) was above 60%. The “fold greater inhibition of MAO-B compared to MAO-A” value on recombinant human MAO-B [2] (ratio of IC50 MAO-A / MAO-B) is ~ 55 fold and > 54 fold. Moreover, the IC50 at recombinant human MAO-B [2] (setting [8]) amounted to 0.71 ± 0.04 µM. Besides, the “nature of binding with MAO-B (reversibility)” value at recombinant human MAO-B [5] (equilibrium dialysis overnight) is “irreversible”. The “enzyme activity recovered after overnight dialysis” value at recombinant human MAO-B [5] (virodhamine 10.0 μM, 20 min at 37 °C, dialysis 14-16 h at 4 °C) was determined as 2.644 ± 0.450%. Further, the “inhibition of catalytic activity before dialysis” value on recombinant human MAO-B [5] (virodhamine 10.0 μM, 20 min incubation) was “almost complete inhibition”. For the same molecule, the “MAO-B Type of Inhibition” value at recombinant human MAO-B [6] (Lineweaver-Burk analysis and dialysis) was “mixed mechanism/irreversible binding; also recorded: mixed enzyme inhibition mechanism”. Further, the inhibition constant (Ki) on recombinant human MAO-B [6] (read-out: MAO-B Ki (μM) ± S.D., kynuramine 1.90 to 500 μM, mean ± S.D. of triplicate) came out at 0.258 ± 0.037 µM.
Turning to `CCCCC/C=C\C/C=C\C/C=C\C/C=C\CCCC(=O)O` [arachidonic acid], the “critical micellar concentration (CMC)” value in series [1] (ref 46) was 73 µM; in series [1] (ref 47), ~ 30 μM.
Take `CCCCC/C=C\C/C=C\C/C=C\C/C=C\CCCCO` [arachidonoyl alcohol]: the “critical micellar concentration (CMC)” value in series [1] (ref 46) was 30 µM.
For the molecule R-(−)-deprenyl hydrochloride, the “inhibition of MAO activity in NS-1 cells” value in series [7] is recorded as above 90%.

The values above are taken from publication PMC6298601 (Biochemical pharmacology, 2018).
